Experimental data from ChEMBL document CHEMBL3621132, “Discovery of diazepane amide DORAs and 2-SORAs enabled by exploration of isosteric quinazoline replacements” (Bioorg Med Chem Lett, 2015).
pIC50, pKi: −log10 of the molar value. Activity calls are given as the source filed them. The calls are words filed in the database; no cut-off is given here.

Experiments:
[1] = target: Orexin receptor type 2 (Homo sapiens) (UniProt O43614); test: Binding affinity to human orexin 2 receptor expressed in CHO cells after 3 hrs by radioligand binding assay
[2] = target: Orexin receptor type 1 (Homo sapiens) (UniProt O43613); test: Binding affinity to human orexin 1 receptor expressed in CHO cells after 3 hrs by radioligand binding assay
[3] = target: Orexin receptor type 2 (Homo sapiens) (UniProt O43614); test: Antagonist activity at human orexin 2 receptor expressed in CHO cells assessed as inhibition of orexin-A-induced intracellular calcium level after 60 mins by FLIPR assay; conditions: 1 h
Orexin receptor type 2 = target: T1, Orexin receptor type 2 (Homo sapiens, UniProt O43614); test: Antagonist activity at human orexin 2 receptor expressed in CHO cells assessed as inhibition of orexin-A-induced intracellular calcium level after 60 mins by FLIPR assay; type: functional, cell-based
T1 sequence (O43614 whole entry): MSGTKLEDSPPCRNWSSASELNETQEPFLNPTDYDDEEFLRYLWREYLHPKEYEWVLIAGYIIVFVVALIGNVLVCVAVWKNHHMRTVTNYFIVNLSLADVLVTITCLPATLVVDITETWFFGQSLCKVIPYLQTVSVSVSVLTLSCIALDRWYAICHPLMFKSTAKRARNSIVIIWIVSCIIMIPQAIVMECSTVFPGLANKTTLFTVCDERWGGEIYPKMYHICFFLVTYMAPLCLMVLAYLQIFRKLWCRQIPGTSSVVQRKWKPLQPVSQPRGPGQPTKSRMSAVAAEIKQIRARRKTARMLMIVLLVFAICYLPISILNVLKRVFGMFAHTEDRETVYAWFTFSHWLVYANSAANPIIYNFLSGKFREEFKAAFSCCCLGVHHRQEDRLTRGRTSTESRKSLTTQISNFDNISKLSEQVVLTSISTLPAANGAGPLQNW

[4] = Clearance in dog at 0.125 mg/kg, iv; type: ADME, organism-based, Canis lupus familiaris; conditions: in vivo
How it was run: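 Intravenous PK in rat (2 mg/kg) and dog (0.125 or 0.5 mg/kg), vehicle 100% DMSO, n = 2. Clearance, Vdss and half-life were determined.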

Homo sapiens = species: Homo sapiens; test: Selectivity ratio of IC50 for human orexin 1 receptor Ile408-Val mutant to IC50 for human orexin 2 receptor
Liver microsome [5] = test: Bioactivation of compound in human liver microsomes assessed as AUC of GSH-adduct formation at 10 uM after 60 mins by HRMS analysis relative to labetalol; conditions: 1 h
Liver microsome [6] = test: Bioactivation of compound in rat liver microsomes assessed as AUC of GSH-adduct formation at 10 uM after 60 mins by HRMS analysis relative to labetalol; conditions: 1 h
Rattus norvegicus [7] = species: Rattus norvegicus; test: Ex vivo receptor occupancy at human OX2R expressed in transgenic rat at plasma concentration of 0.35 uM; type: functional
Rattus norvegicus [8] = test: Anti-insomnia activity in rat sleep model assessed as increase in slow wave at 30 mg/kg, po up to 2 hrs; type: functional, organism-based
[9] = AUC in satellite rat sleep model at 30 mg/kg, po; type: ADME, organism-based; conditions: in vivo
How it was run: (§1)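 Satellite rats from the sleep study were given 30 mg/kg orally as the free base in 20% Vitamin E TPGS in water (n = 3). Plasma AUC, Cmax and Tmax were measured over the sleep experiment.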

[10] = Tmax in satellite rat sleep model at 30 mg/kg, po; type: ADME, organism-based; conditions: in vivo
How it was run: as §1

Rattus norvegicus [11] = test: Anti-insomnia activity in rat sleep model assessed as reduction of active wake at 30 mg/kg, po up to 2 hrs; type: functional, organism-based
Rattus norvegicus [12] = test: Anti-insomnia activity in rat sleep model assessed as increase in REM sleep at 30 mg/kg, po up to 2 hrs; type: functional, organism-based
[13] = Cmax in satellite rat sleep model at 30 mg/kg, po; type: ADME, organism-based; parameters: dose 30 mg/kg, route oral; conditions: in vivo
How it was run: as §1

Row | Compound | pKi [1] | pKi [2] | pIC50 [3] | pIC50 (Orexin receptor type 2) | also measured
1 | Cc1ncc(C(F)(F)F)c(N2CC[C@@H](C)N(C(=O)c3ccccc3-n3nccn3)CC2)n1 | 7.51 | 5.38 | 7.06 | 7.06 | 
2 | Cc1ccc(-n2nccn2)c(C(=O)N2CCN(c3ncc(C(F)(F)F)c(Cl)n3)CC[C@H]2C)c1 | 9.22 | 9.15 | 6.85 | 6.85 | clearance [4]: 15 mL/min/kg
3 | COc1ncc(C(F)(F)F)c(N2CC[C@@H](C)N(C(=O)c3ccccc3-n3nccn3)CC2)n1 |  |  |  | 6.61 | Ratio IC50 (Homo sapiens): 7
4 | COc1nc(N2CC[C@@H](C)N(C(=O)c3cc(C)ccc3-n3nccn3)CC2)ncc1C | 9.22 | 7.85 | 7.51 | 7.51 | 
5 | C[C@@H]1CCN(c2nc(Cl)ncc2C(F)(F)F)CCN1C(=O)c1ccccc1-n1nccn1 |  | 5.96 | 7.14 | 7.14 | 
6 | C[C@@H]1CCN(c2ncc(C(F)(F)F)c(Cl)n2)CCN1C(=O)c1ccccc1-n1nccn1 |  | 8.29 | 7.06 | 7.06 | 
7 | C[C@@H]1CCN(c2nc(Cl)ncc2Cl)CCN1C(=O)c1ccccc1-n1nccn1 | 8.96 | 6.07 |  | 7.60 | 
8 | Cc1ccc(-n2nccn2)c(C(=O)N2CCN(c3nc4cc(Cl)ccc4o3)CC[C@H]2C)c1 [SUVOREXANT] |  |  |  |  | Activity (Liver microsome [5]): > 95%; Activity (Liver microsome [6]): > 95%
9 | C[C@@H]1CCN(c2ncc3cc(F)ccc3n2)CCN1C(=O)c1ccccc1-n1nccn1 |  |  |  |  | Activity (Rattus norvegicus [7]): 90%; Activity (Rattus norvegicus [8]): Active; AUC [9]: 4.5 µM·h; Tmax [10]: 1.3 h; clearance [4]: 3 mL/min/kg; Activity (Rattus norvegicus [11]): Active; Activity (Rattus norvegicus [12]): Active; Cmax [13]: 2000 nM
